Experimental data as given in ChEMBL document CHEMBL5376013, “Design, synthesis and biological evaluation of novel morpholinopyrimidine-5-carbonitrile derivatives as dual PI3K/mTOR inhibitors” (RSC Med Chem, 2024).

Tests used:
Assay type in all cases: functional
Settings in all cases: read-out: GI
SW-620 = test: Antitumor activity against human SW-620 cells assessed as growth inhibition at 10 uM relative to control
Procedure, shortened: (§1)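 Drug exposure 48 h at 37 °C, 5% CO2. Adherent cells fixed with cold TCA (10% final), suspension cells with TCA (16% final). Stained with 0.4% SRB in 1% acetic acid, dissolved in 10 mM Tris, A515. Growth relative to time-zero and untreated control.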

SN12C = test: Antitumor activity against human SN12C cells assessed as growth inhibition at 10 uM relative to control; procedure, shortened: as §1
K562 = test: Antitumor activity against human K562 cells assessed as growth inhibition at 10 uM relative to control
Procedure, shortened: (§2)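 After drug addition, plates were incubated 48 h at 37 °C under 5% CO2. Adherent cells were fixed with cold TCA (10% final, 60 min, 4 °C) and suspension cells with 16% final TCA. Staining used 0.4% SRB in 1% acetic acid, solubilized in 10 mM trizma, read at A515. Percent growth was calculated from time-zero, control and treated absorbances.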

MDA-MB-435 = test: Antitumor activity against human MDA-MB-435 cells assessed as growth inhibition at 10 uM relative to control; procedure, shortened: as §2
OVCAR-3 = test: Antitumor activity against human OVCAR-3 cells assessed as growth inhibition at 10 uM relative to control; procedure, shortened: as §2
ACHN = test: Antitumor activity against human ACHN cells assessed as growth inhibition at 10 uM relative to control; procedure, shortened: as §2
NCI-H322M = test: Antitumor activity against human NCI-H322M cells assessed as growth inhibition at 10 uM relative to control; procedure, shortened: as §2
COLO 205 = test: Antitumor activity against human COLO 205 cells assessed as growth inhibition at 10 uM relative to control; procedure, shortened: as §2
TK-10 = test: Antitumor activity against human TK-10 cells assessed as growth inhibition at 10 uM relative to control; procedure, shortened: as §1
M14 = test: Antitumor activity against human M14 cells assessed as growth inhibition at 10 uM relative to control; procedure, shortened: as §2
PC-3 = test: Antitumor activity against human PC-3 cells assessed as growth inhibition at 10 uM relative to control; procedure, shortened: as §2
DU-145 = test: Antitumor activity against human DU-145 cells assessed as growth inhibition at 10 uM relative to control; procedure, shortened: as §2
T47D = test: Antitumor activity against human T47D cells assessed as growth inhibition at 10 uM relative to control; procedure, shortened: as §1
KM12 = test: Antitumor activity against human KM12 cells assessed as growth inhibition at 10 uM relative to control; procedure, shortened: as §2
NCI-H522 = test: Antitumor activity against human NCI-H522 cells assessed as growth inhibition at 10 uM relative to control; procedure, shortened: as §2
SK-OV-3 = test: Antitumor activity against human SK-OV-3 cells assessed as growth inhibition at 10 uM relative to control; procedure, shortened: as §1
UACC-62 = test: Antitumor activity against human UACC-62 cells assessed as growth inhibition at 10 uM relative to control; procedure, shortened: as §1
SF-268 = test: Antitumor activity against human SF-268 cells assessed as growth inhibition at 10 uM relative to control; procedure, shortened: as §2
BT-549 = test: Antitumor activity against human BT-549 cells assessed as growth inhibition at 10 uM relative to control; procedure, shortened: as §2
LOX IMVI = test: Antitumor activity against human LOX IMVI cells assessed as growth inhibition at 10 uM relative to control; procedure, shortened: as §2
NCI/ADR-RES = test: Antitumor activity against human NCI-ADR-RES cells assessed as growth inhibition at 10 uM relative to control; procedure, shortened: as §2
CCRF-CEM = test: Antitumor activity against human CCRF-CEM cells assessed as growth inhibition at 10 uM relative to control; procedure, shortened: as §2
U-251 = test: Antitumor activity against human U-251 cells assessed as growth inhibition at 10 uM relative to control; procedure, shortened: as §1
OVCAR-5 = test: Antitumor activity against human OVCAR-5 cells assessed as growth inhibition at 10 uM relative to control; procedure, shortened: as §2
Malme-3M = test: Antitumor activity against human Malme-3M cells assessed as growth inhibition at 10 uM relative to control; procedure, shortened: as §2
MCF7 = test: Antitumor activity against human MCF7 cells assessed as growth inhibition at 10 uM relative to control; procedure, shortened: as §2
SK-MEL-2 = test: Antitumor activity against human SK-MEL-2 cells assessed as growth inhibition at 10 uM relative to control; procedure, shortened: as §2
HCT-15 = test: Antitumor activity against human HCT-15 cells assessed as growth inhibition at 10 uM relative to control; procedure, shortened: as §2
EKVX = test: Antitumor activity against human EKVX cells assessed as growth inhibition at 10 uM relative to control; procedure, shortened: as §2
UACC-257 = test: Antitumor activity against human UACC-257 cells assessed as growth inhibition at 10 uM relative to control; procedure, shortened: as §1
SNB-75 = test: Antitumor activity against human SNB-75 cells assessed as growth inhibition at 10 uM relative to control; procedure, shortened: as §1
HCT-116 = test: Antitumor activity against human HCT-116 cells assessed as growth inhibition at 10 uM relative to control; procedure, shortened: as §2
SNB-19 = test: Antitumor activity against human SNB-19 cells assessed as growth inhibition at 10 uM relative to control; procedure, shortened: as §1
HT-29 = test: Antitumor activity against human HT-29 cells assessed as growth inhibition at 10 uM relative to control; procedure, shortened: as §2
CAKI-1 = test: Antitumor activity against human CAKI-1 cells assessed as growth inhibition at 10 uM relative to control; procedure, shortened: as §2
NCI-H226 = test: Antitumor activity against human NCI-H226 cells assessed as growth inhibition at 10 uM relative to control; procedure, shortened: as §2
A498 = test: Antitumor activity against human A498 cells assessed as growth inhibition at 10 uM relative to control; procedure, shortened: as §2
NCI-H23 = test: Antitumor activity against human NCI-H23 cells assessed as growth inhibition at 10 uM relative to control; procedure, shortened: as §2
SK-MEL-28 = test: Antitumor activity against human SK-MEL-28 cells assessed as growth inhibition at 10 uM relative to control; procedure, shortened: as §1
SF-539 = test: Antitumor activity against human SF-539 cells assessed as growth inhibition at 10 uM relative to control; procedure, shortened: as §2
RPMI-8226 = test: Antitumor activity against human RPMI-8226 cells assessed as growth inhibition at 10 uM relative to control; procedure, shortened: as §2
786-0 = test: Antitumor activity against human 786-0 cells assessed as growth inhibition at 10 uM relative to control; procedure, shortened: as §2
SK-MEL-5 = test: Antitumor activity against human SK-MEL-5 cells assessed as growth inhibition at 10 uM relative to control; procedure, shortened: as §1
MOLT-4 = test: Antitumor activity against human MOLT-4 cells assessed as growth inhibition at 10 uM relative to control; procedure, shortened: as §2
OVCAR-8 = test: Antitumor activity against human OVCAR-8 cells assessed as growth inhibition at 10 uM relative to control; procedure, shortened: as §2
RXF 393 = test: Antitumor activity against human RXF 393 cells assessed as growth inhibition at 10 uM relative to control; procedure, shortened: as §2

SMILES: N#Cc1c(-c2ccc(Cl)cc2)nc(N/N=C/c2cccc(F)c2)nc1N1CCOCC1
- inhibition of growth at 10 µM (SW-620): < 1%
- inhibition of growth at 10 µM (SN12C): < 1%
- inhibition of growth at 10 µM (K562): 15%
- inhibition of growth at 10 µM (MDA-MB-435): < 1%
- inhibition of growth at 10 µM (OVCAR-3): < 1%
- inhibition of growth at 10 µM (ACHN): 10.2%
- inhibition of growth at 10 µM (NCI-H322M): < 1%
- inhibition of growth at 10 µM (COLO 205): 27.2%
- inhibition of growth at 10 µM (TK-10): < 1%
- inhibition of growth at 10 µM (M14): < 1%
- inhibition of growth at 10 µM (PC-3): 14.9%
- inhibition of growth at 10 µM (DU-145): < 1%
- inhibition of growth at 10 µM (T47D): 11.2%
- inhibition of growth at 10 µM (KM12): 16%
- inhibition of growth at 10 µM (NCI-H522): 11.6%
- inhibition of growth at 10 µM (SK-OV-3): < 1%
- inhibition of growth at 10 µM (UACC-62): < 1%
- inhibition of growth at 10 µM (SF-268): < 1%
- inhibition of growth at 10 µM (BT-549): < 1%
- inhibition of growth at 10 µM (LOX IMVI): 11.8%
- inhibition of growth at 10 µM (NCI/ADR-RES): < 1%
- inhibition of growth at 10 µM (CCRF-CEM): 19.6%
- inhibition of growth at 10 µM (U-251): 21.1%
- inhibition of growth at 10 µM (OVCAR-5): < 1%
- inhibition of growth at 10 µM (Malme-3M): < 1%
- inhibition of growth at 10 µM (MCF7): < 12.4%
- inhibition of growth at 10 µM (SK-MEL-2): < 1%
- inhibition of growth at 10 µM (HCT-15): 21.3%
- inhibition of growth at 10 µM (EKVX): 26.2%
- inhibition of growth at 10 µM (UACC-257): < 1%
- inhibition of growth at 10 µM (SNB-75): 35.8%
- inhibition of growth at 10 µM (HCT-116): < 1%
- inhibition of growth at 10 µM (SNB-19): < 1%
- inhibition of growth at 10 µM (HT-29): 30%
- inhibition of growth at 10 µM (CAKI-1): 13.7%
- inhibition of growth at 10 µM (NCI-H226): < 1%
- inhibition of growth at 10 µM (A498): 17%
- inhibition of growth at 10 µM (NCI-H23): < 1%
- inhibition of growth at 10 µM (SK-MEL-28): < 1%
- inhibition of growth at 10 µM (SF-539): < 1%
- inhibition of growth at 10 µM (RPMI-8226): 22.3%
- inhibition of growth at 10 µM (786-0): < 1%
- inhibition of growth at 10 µM (SK-MEL-5): < 1%
- inhibition of growth at 10 µM (MOLT-4): 25.9%
- inhibition of growth at 10 µM (OVCAR-8): < 1%
- inhibition of growth at 10 µM (RXF 393): < 1%

SMILES: N#Cc1c(-c2ccc(Cl)cc2)nc(N/N=C2/C(=O)Nc3ccc(Cl)cc32)nc1N1CCOCC1
- inhibition of growth at 10 µM (SW-620): < 1%
- inhibition of growth at 10 µM (SN12C): < 1%
- inhibition of growth at 10 µM (K562): < 1%
- inhibition of growth at 10 µM (MDA-MB-435): < 1%
- inhibition of growth at 10 µM (OVCAR-3): < 1%
- inhibition of growth at 10 µM (ACHN): < 1%
- inhibition of growth at 10 µM (NCI-H322M): < 1%
- inhibition of growth at 10 µM (COLO 205): 1%
- inhibition of growth at 10 µM (TK-10): < 1%
- inhibition of growth at 10 µM (M14): < 1%
- inhibition of growth at 10 µM (PC-3): < 1%
- inhibition of growth at 10 µM (DU-145): < 1%
- inhibition of growth at 10 µM (T47D): < 1%
- inhibition of growth at 10 µM (KM12): < 1%
- inhibition of growth at 10 µM (NCI-H522): < 1%
- inhibition of growth at 10 µM (SK-OV-3): < 1%
- inhibition of growth at 10 µM (UACC-62): < 1%
- inhibition of growth at 10 µM (SF-268): < 1%
- inhibition of growth at 10 µM (BT-549): < 1%
- inhibition of growth at 10 µM (LOX IMVI): 16.8%
- inhibition of growth at 10 µM (NCI/ADR-RES): 11.7%
- inhibition of growth at 10 µM (CCRF-CEM): < 1%
- inhibition of growth at 10 µM (U-251): < 1%
- inhibition of growth at 10 µM (OVCAR-5): < 1%
- inhibition of growth at 10 µM (Malme-3M): 11.2%
- inhibition of growth at 10 µM (MCF7): 1%
- inhibition of growth at 10 µM (SK-MEL-2): < 1%
- inhibition of growth at 10 µM (HCT-15): 1%
- inhibition of growth at 10 µM (EKVX): 13.9%
- inhibition of growth at 10 µM (UACC-257): < 1%
- inhibition of growth at 10 µM (SNB-75): 31.3%
- inhibition of growth at 10 µM (HCT-116): < 1%
- inhibition of growth at 10 µM (SNB-19): < 1%
- inhibition of growth at 10 µM (HT-29): < 1%
- inhibition of growth at 10 µM (CAKI-1): < 1%
- inhibition of growth at 10 µM (NCI-H226): 10.5%
- inhibition of growth at 10 µM (A498): 26.9%
- inhibition of growth at 10 µM (NCI-H23): 15.2%
- inhibition of growth at 10 µM (SK-MEL-28): < 1%
- inhibition of growth at 10 µM (SF-539): < 1%
- inhibition of growth at 10 µM (RPMI-8226): < 1%
- inhibition of growth at 10 µM (786-0): < 1%
- inhibition of growth at 10 µM (SK-MEL-5): < 1%
- inhibition of growth at 10 µM (MOLT-4): < 1%
- inhibition of growth at 10 µM (OVCAR-8): < 1%
- inhibition of growth at 10 µM (RXF 393): < 1%
